Experimental findings from ChEMBL document CHEMBL3272173, “Synthesis and biological activity of peptide antagonists of luliberin (luteinizing hormone-releasing hormone)” (J Med Chem, 1979) are described below.

For assay [1], the target named is T1, Gonadotropin-releasing hormone receptor (Rattus norvegicus) (UniProt P30969).
T1 sequence (whole entry): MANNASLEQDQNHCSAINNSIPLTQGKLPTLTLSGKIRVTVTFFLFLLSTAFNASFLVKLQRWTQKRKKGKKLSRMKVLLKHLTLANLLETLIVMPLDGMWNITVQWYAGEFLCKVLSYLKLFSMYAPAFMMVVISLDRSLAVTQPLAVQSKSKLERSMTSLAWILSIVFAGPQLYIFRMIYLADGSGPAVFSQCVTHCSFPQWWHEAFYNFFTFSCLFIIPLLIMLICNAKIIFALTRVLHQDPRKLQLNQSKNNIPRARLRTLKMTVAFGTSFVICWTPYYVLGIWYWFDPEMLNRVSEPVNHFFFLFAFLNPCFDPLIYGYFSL
Nature of the assay: In vitro antagonist activity at GNRHR in CD rat anterior pituitary gland assessed as inhibition of LH-RH-stimulated LH release at compound to LH-RH molar ratio of 100 after 4 hrs by radioimmunoassay. Particulars: concentration not given here. The gist of the method:
(§1)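 Anterior pituitaries from diestrus CD rats (200-250 g) were dissociated enzymatically (collagenase, hyaluronidase, then Viokase). Cells were cultured 4 days at 1.67 × 10^5 cells/mL in DME with 10% horse serum and 2.5% fetal calf serum, then washed serum-free. Duplicate cultures received LH-RH (2-5 × 10^-10 M) with a single analogue concentration in serum-free DME for 4 h at 37 °C. LH in the medium was measured by RIA and reported as % inhibition of LH-RH-stimulated release.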

For assay [2], the target named is T1, Gonadotropin-releasing hormone receptor (Rattus norvegicus). Nature of the assay: In vitro antagonist activity at GNRHR in CD rat anterior pituitary gland assessed as ratio of molar concentration of compound to LH-RH for inhibition of LH-RH-stimulated LH release after 4 hrs by radioimmunoassay. In short, it runs like this:
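Monolayers were cultured 4 days from dissociated anterior pituitary cells of diestrus CD rats. They were exposed in duplicate to LH-RH (2-5 × 10^-10 M) plus multiple analogue concentrations in serum-free DME for 4 h at 37 °C. LH in the medium was measured by radioimmunoassay. The ED50 molar ratio is the analogue:LH-RH molar ratio giving 50% inhibition of LH-RH-stimulated LH release.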

Assay [3] has as its system Rattus norvegicus. Nature of the assay: Antiovulatory activity in CD rat assessed as blockade of ovulation at 1 mg, sc administered as six doses at 1200, 1230, 1300, 1350, 1400 and 1450 hrs during proestrus stage measured during estrus stage by dissecting microscopic analysis. In kind it is functional. The gist of the method: (§2)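 Cycling Charles River CD rats were given six subcutaneous injections of analogue in 0.1 mL propylene glycol on the afternoon of proestrus, and controls received vehicle alone. Rats were killed the next morning (estrus). Ovulating animals were scored and ova in the oviducts were counted under a dissecting microscope.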

The test system of assay [4] is Rattus norvegicus. Nature of the assay: Antiovulatory activity in sc dosed CD rat assessed as blockade of ovulation administered as six doses at 1200, 1230, 1300, 1350, 1400 and 1450 hrs during proestrus stage measured during estrus stage by dissecting microscopic analysis. It counts as functional. In short, it runs like this: as §2
For assay [5], the target named is T1, Gonadotropin-releasing hormone receptor (Rattus norvegicus). Nature of the assay: In vitro antagonist activity at GNRHR in CD rat anterior pituitary gland assessed as inhibition of LH-RH-stimulated LH release at compound to LH-RH molar ratio of 10000 after 4 hrs by radioimmunoassay. As to conditions: concentration not given here. The gist of the method:
as §1

Assay [6] shares this target. Nature of the assay: In vitro antagonist activity at GNRHR in CD rat anterior pituitary gland assessed as inhibition of LH-RH-stimulated LH release at compound to LH-RH molar ratio of 200 after 4 hrs by radioimmunoassay. As to conditions: concentration not given here. The gist of the method:
as §1

For assay [7] the target is unchanged. Nature of the assay: In vitro antagonist activity at GNRHR in CD rat anterior pituitary gland assessed as inhibition of LH-RH-stimulated LH release at compound to LH-RH molar ratio of 20 after 4 hrs by radioimmunoassay. Particulars: concentration not given here. In short, it runs like this:
as §1

The target is the same in assay [8]. Nature of the assay: In vitro antagonist activity at GNRHR in CD rat anterior pituitary gland assessed as inhibition of LH-RH-stimulated LH release at compound to LH-RH molar ratio of 2800 after 4 hrs by radioimmunoassay. As to conditions: concentration not given here. In short, it runs like this:
as §1

Peptide text beside a SMILES is read from it. * marks the point of attachment. Cbz = O=C(OCc1ccccc1)*; Boc = CC(C)(C)OC(=O)*; NHBn = c1ccc(CN*)cc1; Bn = c1ccc(C*)cc1

With `CC(C)C[C@H](NC(=O)OCc1ccccc1)C(=O)N[C@@H](Cc1c[nH]c2ccccc12)C(=O)N[C@@H](CO)C(=O)N[C@@H](Cc1ccc(O)cc1)C(=O)N[C@H](CC(N)=O)C(=O)N[C@@H](CC(C)C)C(=O)N[C@@H](CCCNC(=N)N)C(=O)N1CCC[C@H]1C(=O)NCC(N)=O.Cl`, the inhibition in assay [1] amounted to 42%. In addition, the ED50 in assay [2] was 134 molar ratio; in the assay with Rattus norvegicus [4], greater than 1 mg. Also, the “inhibition (INH)” value with Rattus norvegicus [3] was determined as 0%.
For `CC(C)C[C@H](NC(=O)CNC(=O)[C@H](Cc1ccc(O)cc1)NC(=O)[C@H](CO)NC(=O)[C@H](Cc1c[nH]c2ccccc12)NC(=O)[C@@H]1CCC(=O)N1)C(=O)N[C@@H](CCCNC(=N)N)C(=O)N1CCC[C@H]1C(=O)NCC(N)=O` (HELM PEPTIDE1{[Glp].W.S.Y.G.L.R.P.G.[am]}$$$$V2.0), the inhibition in assay [5] was 60%.
Regarding `CCNC(=O)[C@@H]1CCCN1C(=O)[C@H](CCCNC(=N)N)NC(=O)[C@H](CC(C)C)NC(=O)CNC(=O)[C@H](Cc1ccc(O)cc1)NC(=O)[C@H](CO)NC(=O)[C@H](Cc1c[nH]c2ccccc12)NC(=O)[C@H](CCC(=O)NCc1ccccc1)NC(=O)OCc1ccccc1.Cl` (Cbz-E(NHBn)WSYGLRP-NHEt), the inhibition in assay [1] amounted to 88%. Further, the ED50 was 350 molar ratio in assay [2] and greater than 1 mg with Rattus norvegicus [4]. Further, in the assay on Rattus norvegicus [3], the “inhibition (INH)” value is recorded as 20%.
Take `CC(C)C[C@H](NC(=O)[C@@H](Cc1c[nH]c2ccccc12)NC(=O)[C@H](Cc1ccc(O)cc1)NC(=O)[C@H](CO)NC(=O)[C@H](Cc1c[nH]c2ccccc12)NC(=O)[C@H](CCC(N)=O)NC(=O)OCc1ccccc1)C(=O)N[C@@H](CCCNC(=N)N)C(=O)N1CCC[C@H]1C(=O)NCC(N)=O.Cl`: the inhibition in assay [6] amounted to 87%. The ED50 is 8 molar ratio in assay [2] and greater than 1 mg in the assay with Rattus norvegicus [4]. Further, the “inhibition (INH)” value with Rattus norvegicus [3] is given as 0%.
Turning to `CCNC(=O)[C@@H]1CCCN1C(=O)[C@H](CCCNC(=N)N)NC(=O)[C@H](CC(C)C)NC(=O)[C@@H](Cc1ccccc1)NC(=O)[C@H](Cc1ccc(O)cc1)NC(=O)[C@H](CO)NC(=O)[C@H](Cc1c[nH]c2ccccc12)NC(=O)[C@H](CC(C)C)NC(=O)OCc1ccccc1.Cl`, the inhibition in assay [7] stood at 100%. The ED50 in assay [2] was 3 molar ratio; in the assay on Rattus norvegicus [4], greater than 1 mg. Also, in the assay with Rattus norvegicus [3], the “inhibition (INH)” value was determined as 0%.
Turning to `CC(C)C[C@H](NC(=O)CNC(=O)[C@H](Cc1ccc(O)cc1)NC(=O)[C@H](CO)NC(=O)[C@H](Cc1c[nH]c2ccccc12)NC(=O)[C@H](Cc1cnc[nH]1)NC(=O)OCc1ccccc1)C(=O)N[C@@H](CCCNC(=N)N)C(=O)N1CCC[C@H]1C(=O)NCC(N)=O` (HELM PEPTIDE1{[O=C(OCc1ccccc1)[*:2]].H.W.S.Y.G.L.R.P.G.[am]}$$$$V2.0), in assay [5], the inhibition came to 58%.
Still for that read-out and setting: for `CC(C)C[C@H](NC(=O)CNC(=O)[C@H](Cc1ccc(O)cc1)NC(=O)[C@H](CO)NC(=O)[C@H](Cc1c[nH]c2ccccc12)NC(=O)[C@@H]1CCCN1C=O)C(=O)N[C@@H](CCCNC(=N)N)C(=O)N1CCC[C@H]1C(=O)NCC(N)=O` (HELM PEPTIDE1{[O=C[*:2]].P.W.S.Y.G.L.R.P.G.[am]}$$$$V2.0) the value was 53%.
Regarding `CC(C)C[C@H](NC(=O)CNC(=O)[C@H](Cc1ccc(O)cc1)NC(=O)[C@H](CO)NC(=O)[C@H](Cc1c[nH]c2ccccc12)NC(=O)OCc1ccccc1)C(=O)N[C@@H](CCCNC(=N)N)C(=O)N1CCC[C@H]1C(=O)NCC(N)=O.Cl` (HELM PEPTIDE1{[O=C(OCc1ccccc1)[*:2]].W.S.Y.G.L.R.P.G.[am]}$$$$V2.0), the inhibition in assay [5] worked out at 68%. Further, the “inhibition (INH)” value in the assay with Rattus norvegicus [3] is given as 20%. In the assay on Rattus norvegicus [4], the ED50 is greater than 1 mg.
On to `CCNC(=O)[C@@H]1CCCN1C(=O)[C@H](CCCNC(=N)N)NC(=O)[C@H](CC(C)C)NC(=O)CNC(=O)[C@H](Cc1ccc(O)cc1)NC(=O)[C@H](CO)NC(=O)[C@H](Cc1c[nH]c2ccccc12)NC(=O)[C@@H](CC(C)C)NC(=O)OCc1ccccc1`, for which the inhibition in assay [8] is 51%.
In the case of `CC(C)C[C@H](NC(=O)[C@@H](CC(C)C)NC(=O)[C@H](Cc1ccc(O)cc1)NC(=O)[C@H](CO)NC(=O)[C@H](Cc1c[nH]c2ccccc12)NC(=O)[C@H](Cc1ccc(OCc2ccccc2)cc1)NC(=O)OCc1ccccc1)C(=O)N[C@@H](CCCNC(=N)N)C(=O)N1CCC[C@H]1C(=O)NCC(N)=O.Cl`, the inhibition in assay [7] stood at 57%. For the same compound, the ED50 in assay [2] is 7 molar ratio; in the assay with Rattus norvegicus [4] it was greater than 1 mg. Moreover, the “inhibition (INH)” value in the assay on Rattus norvegicus [3] is given as 0%.
On to `CC(C)C[C@H](NC(=O)CNC(=O)[C@H](Cc1ccc(O)cc1)NC(=O)[C@H](CO)NC(=O)[C@H](Cc1c[nH]c2ccccc12)NC(=O)[C@H](Cc1ccc(OCc2ccccc2)cc1)NC(=O)OCc1ccccc1)C(=O)N[C@@H](CCCNC(=N)N)C(=O)N1CCC[C@H]1C(=O)NCC(N)=O.Cl` (Cbz-Y(Bn)WSYGLRPG-NH2), for which the inhibition in assay [8] was 74%. The “inhibition (INH)” value in the assay on Rattus norvegicus [3] stood at 20%. For the same compound, the ED50 with Rattus norvegicus [4] is given as greater than 1 mg.
In the case of `CC(=O)O.CCNC(=O)[C@@H]1CCCN1C(=O)[C@H](CCCNC(=N)N)NC(=O)[C@H](CC(C)C)NC(=O)[C@@H](Cc1ccc(OC)cc1)NC(=O)[C@H](Cc1ccc(O)cc1)NC(=O)[C@H](CO)NC(=O)[C@H](Cc1c[nH]c2ccccc12)NC(=O)[C@H](COCc1ccccc1)NC(=O)OCc1ccccc1`, the inhibition in assay [7] was found to be 100%. Besides, the “inhibition (INH)” value in the assay on Rattus norvegicus [3] was determined as 100%. Besides, the ED50 in the assay on Rattus norvegicus [4] is 0.1 mg.
`CC(C)C[C@H](NC(=O)CNC(=O)[C@H](Cc1ccc(O)cc1)NC(=O)[C@H](CO)NC(=O)[C@H](Cc1c[nH]c2ccccc12)NC(=O)[C@@H](Cc1ccccc1)NC(=O)OCc1ccccc1)C(=O)N[C@@H](CCCNC(=N)N)C(=O)N1CCC[C@H]1C(=O)NCC(N)=O.Cl`: the inhibition in assay [8] was 76%. In addition, in the assay on Rattus norvegicus [3], the “inhibition (INH)” value was 0%. Further, the ED50 in the assay with Rattus norvegicus [4] is on record as greater than 1 mg.
For the compound H-HWSYGLRPG-NH2, the inhibition in assay [5] was 42%.
Consider H-WSYGLRPG-NH2, for which, in assay [5], the inhibition was 15%.
Take `CC(=O)O.CC(C)C[C@H](NC(=O)[C@@H](Cc1ccccc1)NC(=O)[C@H](Cc1ccc(O)cc1)NC(=O)[C@H](CO)NC(=O)[C@H](Cc1c[nH]c2ccccc12)NC(=O)[C@H](COCc1ccccc1)NC(=O)OCc1ccccc1)C(=O)N[C@@H](CCCNC(=N)N)C(=O)N1CCC[C@H]1C(=O)N(C)C`: in assay [7], the inhibition is 100%. In addition, the results for the ED50 (in assay [2]; with Rattus norvegicus [4]) were 5.9 molar ratio and greater than 3 mg, respectively. For the same compound, the “inhibition (INH)” value in the assay with Rattus norvegicus [3] came out at 40%.
As for `CCNC(=O)[C@@H]1CCCN1C(=O)[C@H](CCCNC(=N)N)NC(=O)[C@H](CC(C)C)NC(=O)[C@@H](CCCNC(=N)N)NC(=O)[C@H](Cc1ccc(O)cc1)NC(=O)[C@H](CO)NC(=O)[C@H](Cc1c[nH]c2ccccc12)NC(=O)[C@H](CCC(N)=O)NC(=O)OCc1ccccc1.Cl`, in assay [8], the inhibition was found to be 86%. The ED50 is 20 molar ratio in assay [2] and greater than 1 mg in the assay with Rattus norvegicus [4]. For the same compound, the “inhibition (INH)” value in the assay with Rattus norvegicus [3] is recorded as 0%.
Turning to `CCNC(=O)[C@@H]1CCCN1C(=O)[C@H](CCCNC(=N)N)NC(=O)[C@H](CC(C)C)NC(=O)CNC(=O)[C@H](Cc1ccc(O)cc1)NC(=O)[C@H](CO)NC(=O)[C@H](Cc1c[nH]c2ccccc12)NC(=O)[C@H](COCc1ccccc1)NC(=O)OC(C)(C)C` (Boc-S(Bn)WSYGLRP-NHEt), the inhibition in assay [8] was found to be 40%.
